Data on ten molecules can be found in ChEMBL document CHEMBL1811815, “Synthesis of new pyrazole derivatives and their anticancer evaluation” (2010).

One test has as its system MOLT-4. The experiment in a line: Anticancer activity against human MOLT4 cells assessed as cell growth at 10^-5 M after 48 hrs by sulforhodamine B assay relative to control. Conditions: MOLT-4, 48 h. For orientation: The SRB assay estimates cell density from bound dye.
For the next test, the system named is NCI-H522. The experiment in a line: Anticancer activity against human NCI-H522 cells assessed as cell growth at 10^-5 M after 48 hrs by sulforhodamine B assay relative to control. Particulars: NCI-H522, 48 h.
A further test has as its system ACHN. The experiment in a line: Anticancer activity against human ACHN cells assessed as cell growth at 10^-5 M after 48 hrs by sulforhodamine B assay relative to control.
Test [1] relates to DU-145. The experiment in a line: Anticancer activity against human DU145 cells assessed as cell growth at 10^-5 M after 48 hrs by sulforhodamine B assay relative to control. Particulars: DU-145, 48 h.
A further test has as its system HOP-92. Briefly: Anticancer activity against human HOP92 cells assessed as cell growth at 10^-5 M after 48 hrs by sulforhodamine B assay relative to control. Particulars: HOP-92, 48 h.
The test system of a further test is UACC-62. The experiment in a line: Anticancer activity against human UACC62 cells assessed as cell growth at 10^-5 M after 48 hrs by sulforhodamine B assay relative to control. Conditions: UACC-62, 48 h.
Another test deals with NCI-H23. Briefly: Growth inhibition of human NCI-H23 cells after 48 hrs by sulforhodamine B assay. It counts as functional. Conditions: NCI-H23, 48 h. An outline of the steps: (§1)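 NCI five-dose assay using 10-fold serial dilutions from 10^-8 to 10^-4 M, compound in DMSO. Cells exposed 48 h at 37 °C, 5% CO2, 100% humidity. Protein measured by sulforhodamine B staining at 515 nm, with time-zero, control and treated readings. GI50 is the concentration where [(Ti−Tz)/(C−Tz)]×100 = 50. It is reported as greater or less than the range bounds when not reached.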

For another test, the system named is SF-539. Briefly: Growth inhibition of human SF539 cells after 48 hrs by sulforhodamine B assay. Conditions: SF-539, 48 h. The test is classed as functional. Summed up: as §1
The subject of test [2] is HCT-116. The experiment in a line: Growth inhibition of human HCT116 cells after 48 hrs by sulforhodamine B assay. It counts as functional. Particulars: HCT-116, 48 h. An outline of the steps: as §1
For a further test, the system named is OVCAR-8. The experiment in a line: Growth inhibition of human OVCAR8 cells after 48 hrs by sulforhodamine B assay. The test is classed as functional. Conditions: OVCAR-8, 48 h. An outline of the steps:
as §1

In the next test the test system is SNB-75. The experiment in a line: Growth inhibition of human SNB75 cells after 48 hrs by sulforhodamine B assay. It counts as functional. Particulars: SNB-75, 48 h. Summed up:
as §1

Another test relates to SK-OV-3. The experiment in a line: Growth inhibition of human SKOV3 cells after 48 hrs by sulforhodamine B assay. Conditions: SK-OV-3, 48 h. It counts as functional. Summed up: as §1
The subject of a further test is RXF 393. Briefly: Growth inhibition of human RXF393 cells after 48 hrs by sulforhodamine B assay. The test is classed as functional. Particulars: RXF 393, 48 h. Summed up: as §1
A further test has as its system UO-31. The experiment in a line: Growth inhibition of human UO31 cells after 48 hrs by sulforhodamine B assay. It counts as functional. Conditions: UO-31, 48 h. An outline of the steps: as §1
A further test relates to TK-10. Briefly: Anticancer activity against human TK10 cells assessed as cell growth at 10^-5 M after 48 hrs by sulforhodamine B assay relative to control. Conditions: TK-10, 48 h.
A short description of test [3]: Growth inhibition of human Hs 578T cells after 48 hrs by sulforhodamine B assay. The test is classed as functional. Summed up:
as §1

A further test relates to A549. Briefly: Growth inhibition of human A549 cells after 48 hrs by sulforhodamine B assay. It counts as functional. Conditions: A549, 48 h. An outline of the steps: as §1
The test system of test [4] is HCT-116. Briefly: Anticancer activity against human HCT116 cells assessed as cell growth at 10^-5 M after 48 hrs by sulforhodamine B assay relative to control. Conditions: HCT-116, 48 h.
The subject of the next test is MDA-MB-231. Briefly: Growth inhibition of human MDA-MB-231 cells after 48 hrs by sulforhodamine B assay. It counts as functional. Particulars: MDA-MB-231, 48 h. Summed up: as §1
For the next test, the system named is SR. The experiment in a line: Growth inhibition of human SR cells after 48 hrs by sulforhodamine B assay. It counts as functional. Summed up:
as §1

A further test relates to 786-0. Briefly: Growth inhibition of human 786-0 cells after 48 hrs by sulforhodamine B assay. Particulars: 786-0, 48 h. The test is classed as functional. An outline of the steps: as §1
The subject of a further test is NCI/ADR-RES. Briefly: Growth inhibition of human NCI/ADR-RES cells after 48 hrs by sulforhodamine B assay. The test is classed as functional. An outline of the steps: as §1
The test system of another test is OVCAR-3. The experiment in a line: Growth inhibition of human OVCAR3 cells after 48 hrs by sulforhodamine B assay. The test is classed as functional. Particulars: OVCAR-3, 48 h. Summed up:
as §1

In a further test the test system is LOX IMVI. Briefly: Growth inhibition of human LOXIMVI cells after 48 hrs by sulforhodamine B assay. The test is classed as functional. An outline of the steps: as §1
The test system of another test is Malme-3M. Briefly: Growth inhibition of human MALME-3M cells after 48 hrs by sulforhodamine B assay. It counts as functional. Summed up:
as §1

In the next test the test system is SF-295. Briefly: Growth inhibition of human SF295 cells after 48 hrs by sulforhodamine B assay. It counts as functional. Conditions: SF-295, 48 h. Summed up:
as §1

Another test has as its system NCI-H322M. Briefly: Growth inhibition of human NCI-H322M cells after 48 hrs by sulforhodamine B assay. It counts as functional. Summed up: as §1
The test system of test [5] is DU-145. Briefly: Growth inhibition of human DU145 cells after 48 hrs by sulforhodamine B assay. The test is classed as functional. Particulars: DU-145, 48 h. An outline of the steps:
as §1

The subject of a further test is OVCAR-4. Briefly: Growth inhibition of human OVCAR4 cells after 48 hrs by sulforhodamine B assay. It counts as functional. Particulars: OVCAR-4, 48 h. Summed up:
as §1

The next test has as its system MDA-MB-435. The experiment in a line: Anticancer activity against human MDA-MB-435 cells assessed as cell growth at 10^-5 M after 48 hrs by sulforhodamine B assay relative to control. Conditions: MDA-MB-435, 48 h.
For the next test, the system named is CAKI-1. Briefly: Anticancer activity against human Caki1 cells assessed as cell growth at 10^-5 M after 48 hrs by sulforhodamine B assay relative to control. Particulars: CAKI-1, 48 h.
The mark [6] stands for this setting: read-out: pLC50 (the source's name) (converted).

By GI50 is commonly meant the concentration giving 50% growth inhibition. A high value points to lower sensitivity of the cells.

For `Cc1cccc(C)c1NC(=S)NC(=O)c1cnn(C)c1`, the growth, % of control at 10 µM with MOLT-4 turned out to be 40.5%.

For the molecule `Cc1ccc(NC(=S)NC(=O)c2cnn(C)c2)cc1`, in the test on NCI-H522, the growth, % of control at 10 µM was found to be 62.5%.

For `Cc1cs/c(=N\C(=O)c2cnn(C)c2)n1-c1ccc(Cl)cc1`, the growth, % of control at 10 µM with ACHN is -11.8%; in the test with DU-145 [1], 0.3%.

Take `Cn1cc(C(=O)NC(=S)Nc2ccc(Cl)cc2)cn1`: the growth, % of control at 10 µM in the test with NCI-H522 is 47.2%.

With `COc1ccc(NC(=S)NC(=O)c2cnn(C)c2)cc1`, the growth, % of control at 10 µM in the test on HOP-92 is 68.7%.

For `Cn1cc(C(=O)NC(=S)Nc2ccc(Cl)cc2Cl)cn1`, the growth, % of control at 10 µM with UACC-62 came to 79.7%.

Turning to `O=C(NC(=S)Nc1cc(-c2ccc(Br)cc2)n[nH]1)c1ccccc1`, the GI50 with NCI-H23 is 9.33 µM; in the test with SF-539, 3.39 µM; in the test with HCT-116 [2], 1.78 µM; with OVCAR-8, 4.68 µM; in the test with SNB-75, 6.17 µM; in the test with SK-OV-3, 7.24 µM. Moreover, the GI50 is 3.16 µM in the test with RXF 393; 4.07 µM with UO-31; 2.75 µM in test [3]; 2.34 µM with A549; 3.8 µM with MDA-MB-231; 11.7 µM in the test with SR. Besides, the GI50 in the test with 786-0 is 3.24 µM; in the test with NCI/ADR-RES, 4.9 µM; with OVCAR-3 it was 5.01 µM; in the test on LOX IMVI, 5.5 µM; in the test with Malme-3M, 6.61 µM; in the test with SF-295 it was 9.77 µM. Also, the GI50 with NCI-H322M is 4.47 µM; with DU-145 [5], 9.33 µM; in the test with OVCAR-4, 4.27 µM. Moreover, the CC50 in the test on NCI-H23 (read-out: pLC50 (converted)) was greater than 100 µM; in the test with SF-539 (setting [6]), greater than 100 µM; in the test on HCT-116 [2] (setting [6]), 24.5 µM; with OVCAR-8 (setting [6]) it was 69.2 µM; with SNB-75 (setting [6]), 89.1 µM; with SK-OV-3 (setting [6]), 52.5 µM. Besides, the CC50 in the test with RXF 393 (setting [6]) is 47.9 µM; in the test with UO-31 (setting [6]) it was 85.1 µM; in [3] (setting [6]), greater than 100 µM; in the test on A549 (setting [6]), 79.4 µM; with MDA-MB-231 (setting [6]), greater than 100 µM; with SR (setting [6]), greater than 100 µM. In addition, the CC50 was 47.9 µM with 786-0 (setting [6]); greater than 100 µM in the test with NCI/ADR-RES (setting [6]); 70.8 µM in the test on OVCAR-3 (setting [6]); greater than 100 µM with LOX IMVI (setting [6]); greater than 100 µM with Malme-3M (setting [6]); greater than 100 µM in the test on SF-295 (setting [6]). The CC50 with NCI-H322M (setting [6]), with DU-145 [5] (setting [6]) and in the test with OVCAR-4 (setting [6]) was greater than 100 µM in each case. The TGI in the test with NCI-H23 (read-out: pTGI (converted)) is 50.1 µM; in the test with SF-539 (read-out: pTGI) it was greater than 100 µM; in the test on HCT-116 [2] (read-out: pTGI (converted)), 4.79 µM; with OVCAR-8 (read-out: pTGI (converted)), 20.9 µM; in the test with SNB-75 (read-out: pTGI (converted)) it was 26.9 µM; in the test on SK-OV-3 (read-out: pTGI (converted)), 21.9 µM. Also, the TGI was 15.1 µM in the test with RXF 393 (read-out: pTGI (converted)); 21.4 µM in the test on UO-31 (read-out: pTGI (converted)); 33.9 µM in test [3] (read-out: pTGI (converted)); 14.1 µM in the test on A549 (read-out: pTGI (converted)); 22.4 µM in the test with MDA-MB-231 (read-out: pTGI (converted)); 40.7 µM in the test on SR (read-out: pTGI (converted)). Besides, the TGI in the test with 786-0 (read-out: pTGI (converted)) is 11.7 µM; in the test with NCI/ADR-RES (read-out: pTGI (converted)), 63.1 µM; with OVCAR-3 (read-out: pTGI (converted)) it was 20.4 µM; in the test on LOX IMVI (read-out: pTGI), greater than 100 µM; with Malme-3M (read-out: pTGI (converted)), 91.2 µM; in the test on SF-295 (read-out: pTGI (converted)), 36.3 µM. Also, the TGI in the test on NCI-H322M (read-out: pTGI (converted)) is 44.7 µM; in the test on DU-145 [5] (read-out: pTGI), greater than 100 µM; in the test on OVCAR-4 (read-out: pTGI (converted)), 24 µM. Also, the growth, % of control at 10 µM with TK-10 is -19.9%; with HCT-116 [4], 1%; in the test with NCI-H522, 8.9%.

For `Cc1cs/c(=N\C(=O)c2cnn(C)c2)n1-c1ccccc1`, the growth, % of control at 10 µM with ACHN was -15.7%; in the test on DU-145 [1], 1.6%.

For `Cc1cc(NC(=S)NC(=O)c2ccccc2)n(-c2ccccc2)n1`, the growth, % of control at 10 µM in the test on MDA-MB-435 came out at 22.6%.

`Cn1cc(C(=O)NC(=S)Nc2c(Cl)cccc2Cl)cn1`: the growth, % of control at 10 µM with CAKI-1 was 69.7%.
